# Screens: PubChem BioAssay, several laboratories
# Compounds with a hit are over-represented: about 2.2% of the library has one in this group of screens.
# Diaph inh CS = inhibits diaphorase or chemically oxidizes, flagging diaphorase assay artifacts; AID 1217; diaphorase resazurin-to-resorufin fluorescence, NADH, 16 min; bacterial (C. kluyveri) enzyme, not human; inhibition, % at 20 µM; 190,000 compounds, 0.69% hits;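 active = primary screen inhibition at 20 µM above a set limit, cut at about 50% in these data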
#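 Test system: Clostridium kluyveri diaphorase enzyme / Quantity: diaphorase at 0.14 U/mL in enzyme working solution / Incubation: 16-min room-temperature incubation before reading / Benchmarks: NADH-free wells as positive control, DMSO-only neutral wells / Signal: resorufin fluorescence 544/590 nm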
# G6PDH CS = counter-screen for G6PDH assay hits: L. mesenteroides G6PDH inhibition | Purified L. mesenteroides G6PDH, diaphorase/resazurin coupled fluorescence, 45 min | 200,000 compounds, 0.12% hits | inhibition, % at 5 µM | AID 1020; in the data active = inhibition above about 50%
# Diaphorase act = diaphorase activation or chemical reduction counter-screen; activation factor at 20 µM; Diaphorase/resazurin coupled assay, resorufin fluorescence, 16 min; hits give high values; 1 = vehicle wells, 0 = NADH-free wells; AID 1229; 190,000 compounds, 0.005% hits;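 active = diaphorase activity raised at least twofold by the compound at 20 µM; inactive = activation factor below 2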
#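 Material: Purified diaphorase enzyme from Clostridium kluyveri | Buffer or medium: 50 mM HEPES pH 7.4 with 4.542 mM MgCl2, 0.005% Tween 20 | Times: 16 min enzyme reaction, ambient temperature | Signal: Red resorufin fluorescence at 544/590 nm excitation/emission | Measure: Increased resorufin signal from activators or reducing compounds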
# ROMK mod = modulators of human ROMK potassium channel | Tet-inducible ROMK, thallium flux fluorescence; actives lie on both sides | B-score at 10 µM | 130,000 compounds, 2% hits | AID 1918;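 active = signal ratio slope over the read window, or its plate-corrected B-score, at least 3 SD from the plate mean, either direction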;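 also: B-score of the F/F0 ratio slope over 7 to 12 s after thallium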
# Target sequence (P48048 whole entry, looked up): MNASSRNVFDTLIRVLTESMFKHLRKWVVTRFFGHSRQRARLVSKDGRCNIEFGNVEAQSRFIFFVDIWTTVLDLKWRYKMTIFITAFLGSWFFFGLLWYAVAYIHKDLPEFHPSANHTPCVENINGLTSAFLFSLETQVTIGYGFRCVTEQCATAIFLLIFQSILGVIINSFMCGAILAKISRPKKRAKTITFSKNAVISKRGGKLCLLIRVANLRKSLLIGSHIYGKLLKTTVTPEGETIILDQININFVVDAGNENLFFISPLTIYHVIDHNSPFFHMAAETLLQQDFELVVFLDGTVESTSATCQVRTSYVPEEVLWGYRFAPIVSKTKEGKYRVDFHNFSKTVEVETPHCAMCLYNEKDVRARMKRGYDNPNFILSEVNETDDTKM
# PMI activator = activators of human phosphomannose isomerase; P34949; purified human PMI, coupled resazurin fluorescence, 20 min; hits give high values; 1 = vehicle control, 0 substrate-free wells; activation factor at 20 µM; 190,000 compounds, 0.005% hits;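 active = activation factor of 2 or more at 20 µM, relative to plate controls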
# PMI act satM6P = increases human PMI activity with near-saturating mannose 6-phosphate. coupled PMI enzyme assay, resazurin fluorescence, 20 min; hits give high values; 1 = untreated enzyme, 0 = substrate-free blank. activation factor at 20 µM. 190,000 compounds, 0.34% hits. AID 1216;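 active = activation factor of 2 or more at 20 µM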
#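 assay system = human phosphomannose isomerase with PGI, G6PDH, diaphorase coupling enzymes | quantity = 15 ng/mL PMI | incubation = enzyme reaction with compound 20 min at room temperature | medium = HEPES pH 7.4 buffer with MgCl2 and Tween-20 | compound dosing = one concentration, 20 µM, in 1% DMSO | measured by = Diaphorase-driven resazurin-to-resorufin fluorescence, excitation 544, emission 590 nm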
# ROMK hit retest = confirmation of human ROMK potassium channel modulators. shares compounds with ROMK mod. ROMK thallium flux, fluorescence ratio; hits give low values. normalized thallium flux (F/F0 slope) at 10 µM. 3,000 compounds, 54% hits. AID 1917;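 active = Flux at 10 µM at least 3 SD below or above vehicle control mean in one or both replicates; inconclusive = no clear call, values can overlap the other calls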
# Numbers stand for hits; – = inactive; ? = inconclusive; · = no result shown.
SMILES,Diaph inh CS,G6PDH CS,Diaphorase act,ROMK mod,PMI activator,PMI act satM6P,ROMK hit retest
COc1ccc(-c2nc(-c3ccccc3)c(-c3cc([N+](=O)[O-])ccc3C)[nH]2)cc1O,–,–,–,·,–,–,·
O=C(c1ccc(Br)cc1)c1cc([N+](=O)[O-])ccc1N1CCOCC1,–,–,–,4.47,–,–,–
Cc1c(NC(=O)CSCc2ccc(Br)cc2)c(=O)n(-c2ccccc2)n1C,–,–,–,–,–,–,·
CCOc1ccc(NC2OCC(O)C(O)C2O)c([N+](=O)[O-])c1 (centres undefined),–,–,–,-8.9,–,–,–
Cc1ccc(S(=O)(=O)N2CCC(NC(=O)c3ccccc3)CC2)cc1,–,–,–,–,–,–,·
C=CCn1c(=S)[nH]c2sccc2c1=O,–,–,–,–,–,–,·
CCCCCCc1ccc(-c2ncc(N)cn2)cc1,–,–,–,-4.3,–,–,–
C/C(=C\c1ccccc1)C(=O)NCCCn1ccnc1,–,–,–,–,–,–,·
CCOc1cc(C(=O)Nc2ccc(F)cc2)cc(Br)c1OC,–,–,–,·,–,–,·
CCOC(=O)c1cc2cc(OC)ccc2[nH]1,–,–,–,–,–,–,–
OCCN1CCN(CC(O)COc2ccc(C34CC5CC(CC(C5)C3)C4)cc2)CC1 (centres undefined),–,–,–,–,–,–,·
O=C(COC(=O)C1CC2C=CC1C2)Nc1cccc(S(=O)(=O)N2CCOCC2)c1 (centres undefined),·,·,·,·,·,·,–
CCCCNC(=S)Nc1ccccc1Cc1ccccc1,–,–,–,–,–,–,·
O=C(NCC1CCCO1)C1CCCN(c2ncccn2)C1 (centres undefined),–,–,–,·,–,–,–
COC(=O)C1=C(C)N(C)C(C)=C(C(=O)OC)C1c1ccccc1C,–,–,–,-4.4,–,–,0.064
COc1ccc(-c2nc3c(-c4ccc(F)cc4)cnn3cc2C)cc1F,–,–,–,–,–,–,·
O=C(Cn1nc(Cl)nc1Cl)c1cc2ccccc2oc1=O,–,–,–,-6.55,–,–,0.0493
CC(=N/O)/C(C)=N\NC(=O)c1ccccn1,–,–,–,-3.9,–,–,–
CN(Cc1cccnc1)C(=O)CC1C(=O)NCCN1Cc1ccc(-c2ccccc2)cc1 (centres undefined),–,–,–,–,–,–,·
CC(=O)N1CCN(c2ccc(NC(=S)NC(=O)COc3ccc(C(C)(C)C)cc3)cc2)CC1,–,–,–,–,–,–,·
Cn1c(=NC(=O)COc2ccccc2)sc2ccccc21,–,–,–,–,–,–,·
CC1(C)NC(=O)N(CCCCOc2ccc(Cl)cc2C=O)C1=O,–,–,–,3.9,–,–,–
O=C(CSc1nnc(Cc2cc(=O)[nH]c(=O)[nH]2)n1-c1ccccc1)N1CCCCC1,–,–,–,·,–,–,·
CC(C)(C)Nc1nc(NN)nc(NC(C)(C)C)n1,–,–,–,-5.22,–,–,0.0509
COc1c(Cl)cc(Cl)cc1/C=C/C(=O)c1ccc(NC(=O)c2cccs2)cc1,–,–,–,·,–,–,·
SMILES,Diaph inh CS,G6PDH CS,Diaphorase act,ROMK mod,PMI activator,PMI act satM6P,ROMK hit retest
COc1cccc(NS(=O)(=O)c2ccc(NC(C)=O)cc2)c1,–,–,–,-2.1,–,–,–
CCOc1ccccc1NC(=O)/C(C#N)=C/c1c(C)nn(-c2ccc(F)cc2)c1Cl,–,–,–,·,–,–,·
Cc1cn2c(-c3ccc(Cl)cc3)nnc2s1,–,–,–,·,–,–,–
Cc1ccc(N2C(=O)C3CCC(C)(C2=O)C3(C)C)cc1C (centres undefined),–,–,–,–,–,–,·
CC(C)[C@H](NC(=O)NCCc1ccc(Cl)cc1)C(=O)O,–,–,–,–,–,–,·
Clc1ccc(-c2ccc(/C=N/Nc3cc(N4CCOCC4)nc(N4CCOCC4)n3)o2)cc1,–,–,–,-4,–,–,0.058
Cc1nc2ccc(NC(=O)c3ccc(S(=O)(=O)N4CCOCC4)cc3)cc2s1,–,–,–,3.2,–,–,–
C/C(=N\NC(=O)NC1CCCCC1)c1ccco1,–,–,–,–,–,–,·
Cc1nnc(SCc2c(Cl)cccc2Cl)n(N)c1=O,–,–,–,-2.9,–,–,0.061
CCOc1ccc(CNCCNC(=O)c2nonc2N)cc1,–,–,–,–,–,–,·
Cc1ccc2[nH]c(=O)c(CN(Cc3ccccc3)C(=S)NCCCN(C)C)cc2c1,·,–,·,-3.2,·,·,?
Cc1ccc(NC(=O)C(Nc2ccccc2)c2ccccc2)cc1 (centres undefined),–,–,–,·,–,–,–
Cc1cc(NCCCn2ccnc2)n2ncc(-c3ccccc3)c2n1,–,–,–,-3.3,–,–,–
COc1cc(C)ccc1OCCOCCOc1ccc([N+](=O)[O-])cc1,–,–,–,-1.7,–,–,–
Fc1cccc(-c2cc3nc4c(c(N5CCOCC5)n3n2)CCCC4)c1,–,–,–,·,–,–,·
Cc1nc2ncccn2c1-c1csc(Nc2ccccc2)n1,–,–,–,–,–,–,·
COCCNC(=O)c1ccc(NS(C)(=O)=O)cc1,–,–,–,–,–,–,·
CC(=O)c1cnn(-c2ccc(Cl)c(Cl)c2Cl)c1C,·,·,·,–,·,·,·
COc1c(C)cc(C(=O)C2CCCN(Cc3c(C)n(C)n(-c4ccccc4)c3=O)C2)cc1C (centres undefined),–,–,–,–,–,–,·
CC(=O)CSc1nc2cc3c(cc2cc1C#N)OCCO3,–,–,–,-3.3,–,2,0.054
COc1ccc(Cn2c(-c3ccc(Br)cc3)c[n+]3ccccc23)cc1,–,–,–,·,–,–,·
Clc1cc(Br)ccc1OCCCNCc1ccccc1,–,–,–,-4.28,–,–,0.0592
C=CCOC(=O)C1=C(C)NC(=O)NC1c1cn(-c2ccccc2)nc1-c1cccs1 (centres undefined),–,–,–,-3.03,–,–,0.0612
Cc1cc(C)n2nc(CC#N)c(C#N)c2n1,–,–,–,–,–,–,·
Cc1nc2ncccn2c1-c1csc(Nc2ccc(N(C)C)cc2)n1,–,–,–,7.2,–,–,–
